Measured values published in ChEMBL document CHEMBL4138104, “Indole carboxylic acid esters of melampomagnolide B are potent anticancer agents against both hematological and solid tumor cells” (Eur J Med Chem, 2017).

Columns and labels:
Type in all cases: functional
[1] = system: CCRF-CEM; assay: Growth inhibition of human CCRF-CEM cells incubated for 48 hrs by sulforhodamine B assay
Procedure, shortened: (§1)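 NCI-60 screen. Compounds were dosed at five concentrations spanning 10^-4 to 10^-8 M for 48 h at 37 °C. Cells were TCA-fixed, stained with 0.4% SRB and read at 515 nm against time-zero and vehicle controls. GI50 is the concentration giving a 50% reduction in net protein increase.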

[2] = system: HL-60(TB); assay: Growth inhibition of human HL-60(TB) cells incubated for 48 hrs by sulforhodamine B assay; details: HL-60, 48 h
Procedure, shortened: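 Performed at NCI's 60-line screen. Cells grown in RPMI with 5% FBS and 2 mM L-glutamine, plated 5,000–40,000 cells/well and incubated 24 h at 37 °C before compound addition. DMSO stocks were diluted in medium with gentamicin, and five concentrations spanning 10^-4 to 10^-8 M were tested. Exposure was 48 h. Cells were fixed with TCA, stained with SRB, and read at 515 nm. GI50 taken from log dose-response curves as 50% reduction in net protein increase versus control.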

[3] = system: K562; assay: Growth inhibition of human K562 cells incubated for 48 hrs by sulforhodamine B assay; details: K562, 48 h; procedure, shortened: as §1
[4] = system: MOLT-4; assay: Growth inhibition of human MOLT4 cells incubated for 48 hrs by sulforhodamine B assay; details: MOLT-4, 48 h; procedure, shortened: as §1
[5] = system: RPMI-8226; assay: Growth inhibition of human RPMI8226 cells incubated for 48 hrs by sulforhodamine B assay; details: RPMI-8226, 48 h; procedure, shortened: as §1
[6] = system: A549; assay: Growth inhibition of human A549/ATCC cells incubated for 48 hrs by sulforhodamine B assay; details: A549, 48 h; procedure, shortened: as §1
[7] = system: HOP-92; assay: Growth inhibition of human HOP92 cells incubated for 48 hrs by sulforhodamine B assay; details: HOP-92, 48 h; procedure, shortened: as §1
[8] = system: NCI-H226; assay: Growth inhibition of human NCI-H226 cells incubated for 48 hrs by sulforhodamine B assay; details: NCI-H226, 48 h; procedure, shortened: as §1
[9] = system: NCI-H23; assay: Growth inhibition of human NCI-H23 cells incubated for 48 hrs by sulforhodamine B assay; details: NCI-H23, 48 h; procedure, shortened: as §1
[10] = system: NCI-H322M; assay: Growth inhibition of human NCI-H322M cells incubated for 48 hrs by sulforhodamine B assay; procedure, shortened: as §1
[11] = system: NCI-H460; assay: Growth inhibition of human NCI-H460 cells incubated for 48 hrs by sulforhodamine B assay; details: NCI-H460, 48 h; procedure, shortened: as §1
[12] = system: NCI-H522; assay: Growth inhibition of human NCI-H522 cells incubated for 48 hrs by sulforhodamine B assay; details: NCI-H522, 48 h; procedure, shortened: as §1
[13] = system: HCC 2998; assay: Growth inhibition of human HCC2998 cells incubated for 48 hrs by sulforhodamine B assay; details: HCC 2998, 48 h; procedure, shortened: as §1
[14] = system: HCT-116; assay: Growth inhibition of human HCT116 cells incubated for 48 hrs by sulforhodamine B assay; details: HCT-116, 48 h; procedure, shortened: as §1
[15] = system: HCT-15; assay: Growth inhibition of human HCT15 cells incubated for 48 hrs by sulforhodamine B assay; details: HCT-15, 48 h; procedure, shortened: as §1
[16] = system: HT-29; assay: Growth inhibition of human HT-29 cells incubated for 48 hrs by sulforhodamine B assay; details: HT-29, 48 h; procedure, shortened: as §1
[17] = system: KM12; assay: Growth inhibition of human KM12 cells incubated for 48 hrs by sulforhodamine B assay; details: KM12, 48 h; procedure, shortened: as §1
[18] = system: SW-620; assay: Growth inhibition of human SW620 cells incubated for 48 hrs by sulforhodamine B assay; details: SW-620, 48 h
Procedure, shortened: (§2)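 NCI-60 screen run at NCI. Cells grown in RPMI medium with 5% FBS and 2 mM L-glutamine, plated at 5,000–40,000 cells/well, and preincubated 24 h at 37 °C. Time-zero plates were TCA-fixed. Compounds came from DMSO stocks and were tested at five concentrations from 10^-4 to 10^-8 M for 48 h. Cells were then TCA-fixed, stained with 0.4% SRB, and OD read at 515 nm. GI50 is the concentration giving a 50% reduction in net protein increase versus control.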

[19] = system: SF-268; assay: Growth inhibition of human SF268 cells incubated for 48 hrs by sulforhodamine B assay; details: SF-268, 48 h; procedure, shortened: as §1
[20] = system: SF-295; assay: Growth inhibition of human SF295 cells incubated for 48 hrs by sulforhodamine B assay; details: SF-295, 48 h; procedure, shortened: as §1
[21] = system: SF-539; assay: Growth inhibition of human SF539 cells incubated for 48 hrs by sulforhodamine B assay; details: SF-539, 48 h; procedure, shortened: as §1
[22] = system: SNB-19; assay: Growth inhibition of human SNB19 cells incubated for 48 hrs by sulforhodamine B assay; details: SNB-19, 48 h; procedure, shortened: as §2
[23] = system: U-251; assay: Growth inhibition of human U251 cells incubated for 48 hrs by sulforhodamine B assay; details: U-251, 48 h; procedure, shortened: as §2
[24] = system: LOX IMVI; assay: Growth inhibition of human LOXIMVI cells incubated for 48 hrs by sulforhodamine B assay; procedure, shortened: as §1
[25] = system: Malme-3M; assay: Growth inhibition of human MALME-3M cells incubated for 48 hrs by sulforhodamine B assay; procedure, shortened: as §1
[26] = system: SK-MEL-28; assay: Growth inhibition of human SK-MEL-28 cells incubated for 48 hrs by sulforhodamine B assay; details: SK-MEL-28, 48 h; procedure, shortened: as §1
[27] = system: UACC-257; assay: Growth inhibition of human UACC257 cells incubated for 48 hrs by sulforhodamine B assay; details: UACC-257, 48 h; procedure, shortened: as §2
[28] = system: UACC-62; assay: Growth inhibition of human UACC62 cells incubated for 48 hrs by sulforhodamine B assay; details: UACC-62, 48 h; procedure, shortened: as §2
[29] = system: OVCAR-5; assay: Growth inhibition of human OVCAR5 cells incubated for 48 hrs by sulforhodamine B assay; details: OVCAR-5, 48 h; procedure, shortened: as §1
[30] = system: OVCAR-8; assay: Growth inhibition of human OVCAR8 cells incubated for 48 hrs by sulforhodamine B assay; details: OVCAR-8, 48 h; procedure, shortened: as §1
[31] = system: NCI/ADR-RES; assay: Growth inhibition of human NCI/ADR-RES cells incubated for 48 hrs by sulforhodamine B assay; procedure, shortened: as §1
[32] = system: A498; assay: Growth inhibition of human A498 cells incubated for 48 hrs by sulforhodamine B assay; details: A498, 48 h; procedure, shortened: as §1
[33] = system: RXF 393; assay: Growth inhibition of human RXF393 cells incubated for 48 hrs by sulforhodamine B assay; details: RXF 393, 48 h; procedure, shortened: as §1
[34] = system: SN12C; assay: Growth inhibition of human SN12C cells incubated for 48 hrs by sulforhodamine B assay; procedure, shortened: as §1
[35] = system: UO-31; assay: Growth inhibition of human UO31 cells incubated for 48 hrs by sulforhodamine B assay; details: UO-31, 48 h; procedure, shortened: as §2
[36] = system: MCF7; assay: Growth inhibition of human MCF7 cells incubated for 48 hrs by sulforhodamine B assay; details: MCF7, 48 h; procedure, shortened: as §1
[37] = Cytotoxicity against human M9-ENL1 cells assessed as reduction in cell viability by trypan blue staining-based assay
Procedure, shortened: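 M9-ENL1 AML cells (MLL-ENL-transduced human blood cells) plated at 10^6 cells/mL in alpha-MEM with 5% human plasma, 20% FBS, SCF, IL-3, IL-7 and FLT3. Drug diluted from DMSO stock into PBS, final DMSO ≤0.5%. After 24 h exposure, dead cells assessed by trypan blue and by flow cytometry (Annexin V/PI or Annexin V/7-AAD). Viability normalized to vehicle; EC50 from dose-response curves; triplicate.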

Structure (SMILES) | GI50 [1] | GI50 [2] | GI50 [3] | GI50 [4] | GI50 [5] | GI50 [6] | GI50 [7] | GI50 [8] | GI50 [9] | GI50 [10] | GI50 [11] | GI50 [12] | GI50 [13] | GI50 [14] | GI50 [15] | GI50 [16] | GI50 [17] | GI50 [18] | GI50 [19] | GI50 [20] | further results
C=C1C(=O)O[C@@H]2[C@H]3O[C@]3(C)CC/C=C(/COC(=O)c3cc4ccccc4[nH]3)CC[C@@H]12 | 280 nM | 540 nM | 320 nM | 1510 nM | 260 nM | 2060 nM | 480 nM | 1470 nM | 1690 nM | 1680 nM | 1730 nM | 750 nM | 2140 nM | 190 nM | 210 nM | 270 nM | 2050 nM | 250 nM | 1590 nM | 1710 nM | GI50 [21]: 1320 nM; GI50 [22]: 1600 nM; GI50 [23]: 1890 nM; GI50 [24]: 180 nM; GI50 [25]: 1560 nM; GI50 [26]: 1290 nM; GI50 [27]: 1610 nM; GI50 [28]: 1470 nM; GI50 [29]: 1140 nM; GI50 [30]: 1990 nM; GI50 [31]: 2200 nM; GI50 [32]: 1740 nM; GI50 [33]: 1070 nM; GI50 [34]: 1740 nM; GI50 [35]: 880 nM; GI50 [36]: 300 nM; EC50 [37]: 1100 nM
C=C1C(=O)O[C@@H]2[C@H]3O[C@]3(C)CC/C=C(/COC(=O)c3cc4cc(OC)ccc4[nH]3)CC[C@@H]12 | 340 nM | 320 nM | 560 nM | 1320 nM | 500 nM | 1660 nM | 440 nM | 1570 nM | 1490 nM | 1880 nM | 1830 nM | 700 nM | 1540 nM | 420 nM | 320 nM | 350 nM | 1540 nM | 640 nM | 1660 nM | 2420 nM | GI50 [21]: 1020 nM; GI50 [22]: 1570 nM; GI50 [23]: 1600 nM; GI50 [24]: 300 nM; GI50 [25]: 1610 nM; GI50 [26]: 1230 nM; GI50 [27]: 1610 nM; GI50 [28]: 1380 nM; GI50 [29]: 1770 nM; GI50 [30]: 1580 nM; GI50 [31]: 1680 nM; GI50 [32]: 1630 nM; GI50 [33]: 1140 nM; GI50 [34]: 1770 nM; GI50 [35]: 1120 nM; GI50 [36]: 340 nM; EC50 [37]: 1800 nM
C=C1C(=O)O[C@@H]2[C@H]3O[C@]3(C)CC/C=C(/COC(=O)c3cc4ccccc4o3)CC[C@@H]12 | 330 nM | 1220 nM | 1150 nM | 1770 nM | 710 nM | 2910 nM | 1440 nM | 1740 nM | 1980 nM | 5520 nM | 2000 nM | 680 nM | 2470 nM | 320 nM | 1070 nM | 820 nM | 2020 nM | 660 nM | 1560 nM | 5900 nM | GI50 [21]: 1450 nM; GI50 [22]: 3160 nM; GI50 [23]: 1630 nM; GI50 [24]: 1420 nM; GI50 [25]: 1660 nM; GI50 [26]: 1750 nM; GI50 [27]: 1520 nM; GI50 [28]: 1680 nM; GI50 [29]: 1880 nM; GI50 [30]: 2430 nM; GI50 [31]: 2590 nM; GI50 [32]: 12900 nM; GI50 [33]: 1430 nM; GI50 [34]: 1780 nM; GI50 [35]: 1460 nM; GI50 [36]: 390 nM; EC50 [37]: 2900 nM
